The values that follow come from ChEMBL document CHEMBL1125410, “Selective irreversible inhibitors of aldose reductase” (J Med Chem, 1992).

The target of test [1] is Aldo-keto reductase family 1 member B1 (Rattus norvegicus, UniProt P07943). The test is described as follows: Compound was evaluated for the inhibition of Rat Lens Aldose reductase (RLAR). A digest of the protocol: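 Purified rat lens aldose reductase and rat kidney aldehyde reductase, each homogeneous on SDS-PAGE. The 1.0 mL assay held equal enzyme units in 0.10 M Na,K phosphate (pH 6.2), 0.3 mM NADPH, 10 mM DL-glyceraldehyde and inhibitor. The NADPH decrease at 340 nm was followed over 4 min, with no-substrate absorbance controls. IC50 is given as mean ± SD.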

The target in test [2] is Aldo-keto reductase family 1 member B1 (Rattus norvegicus) (UniProt P07943). In words: Compound was evaluated for irreversible inhibition of Rat Lens Aldose reductase (RLAR) at 10e-4 M. A digest of the protocol: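 Each purified reductase was desalted into 0.1 M phosphate (pH 7.4) to remove glycerol and 2-mercaptoethanol. Enzyme (ca. 0.3 unit/mL) was exposed to inhibitor or buffer alone for 15 min at room temperature. A 400 µL aliquot was then desalted into pH 7.0 phosphate with 10 mM 2-mercaptoethanol, and BSA was added. The eluate was kept on ice, and residual activity was read from NADPH loss at 340 nm with DL-glyceraldehyde. Runs were at least triplicate and averaged.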

Test [3] can be described thus: Ratio of IC50(RKALR) vs IC50(RLAR).
Test [4] has as its system Aldehyde reductase AKR1A1 (Rattus norvegicus). In words: Compound was evaluated for irreversible inhibition of Rat kidney Aldehyde reductase (RKALR) at 10e-4 M.
Test [5] deals with Aldo-keto reductase family 1 member B1 (Rattus norvegicus) (UniProt P07943). The test is described as follows: Protection by the compound of irreversible inhibition of Rat Lens Aldose reductase by [5-(2-Iodo-acetyl)-1,3-dioxo-1H,3H-benzo[de]isoquinolin-2-yl]-acetic acid(0.1 mM) at 0.1 mM concentration. The format is functional. A digest of the protocol:
(§1)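 Rat lens aldose reductase was desalted into 0.1 M phosphate (pH 7.4). The enzyme was preincubated 5 min with the reversible inhibitor, then the iodoacetamide label was added for a further 5 min. Unreacted reagent was removed by desalting into buffer with 10 mM 2-mercaptoethanol, BSA was added, and residual activity was read by NADPH loss at 340 nm. Runs were at least triplicate and averaged.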

Test [6] shares this target. The test is described as follows: Protection by the compound of irreversible inhibition of Rat Lens Aldose reductase by [5-(2-Iodo-acetyl)-1,3-dioxo-1H,3H-benzo[de]isoquinolin-2-yl]-acetic acid(0.1 mM) at 1 mM concentration. The format is functional. In short, it runs like this: as §1
The target is the same in test [7]. In words: Protection by the compound of irreversible inhibition of Rat Lens Aldose reductase by [5-(2-Iodo-acetyl)-1,3-dioxo-1H,3H-benzo[de]isoquinolin-2-yl]-acetic acid(0.01 mM) at 0.01 mM concentration. The format is functional. In short, it runs like this:
as §1

Test [8] has the same target. The test is described as follows: Protection by the compound of irreversible inhibition of Rat Lens Aldose reductase by [5-(2-Iodo-acetyl)-1,3-dioxo-1H,3H-benzo[de]isoquinolin-2-yl]-acetic acid(0.01 mM) at 0.1 mM concentration. The format is functional. In short, it runs like this: as §1
For test [9] the target is unchanged. The test is described as follows: Protection by the compound of irreversible inhibition of Rat Lens Aldose reductase by [5-(2-Iodo-acetyl)-1,3-dioxo-1H,3H-benzo[de]isoquinolin-2-yl]-acetic acid(0.01 mM) at 1 mM concentration. The format is functional. In short, it runs like this: as §1
For test [10] the target is unchanged. The test is described as follows: Protection by the compound of irreversible inhibition of Rat Lens Aldose reductase by [5-(2-Iodo-acetyl)-1,3-dioxo-1H,3H-benzo[de]isoquinolin-2-yl]-acetic acid(0.1 mM) at 0.01 mM concentration. The format is functional. In short, it runs like this:
as §1

pIC50: −log10 of the molar value.

One may read the pIC50 as −log10 of the IC50, conventionally taken in molar units. One may read the inhibition as the change of the read-out against control, counted positive when it falls.

`O=C(O)CN1C(=O)c2cccc3cc(NC(=O)CBr)cc(c23)C1=O` had a pIC50 in test [1] of 6.22. The same compound gave an inhibition in test [2] of 46%. Further, the Ratio in test [3] came to 13 Ratio.

On to `O=C(O)CN1C(=O)c2cccc3cc(N=C=S)cc(c23)C1=O`, for which the inhibition in test [4] is 0%.

For the compound `O=C(O)CN1C(=O)c2cccc3cc(C(=O)CI)cc(c23)C1=O`, the inhibition in test [2] stood at 89%.

Regarding `CC(=O)Nc1cc2c3c(cccc3c1)C(=O)N(CC(=O)O)C2=O`, the pIC50 in test [1] is 6.19. Besides, the Protection in test [5] was 19%; in test [6], 39%; in test [7], 11%; in test [8], 43%; in [9] it was 100%; in test [10], 17%. The Ratio in [3] was determined as 10.
